The values below come from ChEMBL document CHEMBL5244268, “Preventing Candida albicans biofilm formation using aromatic-rich piperazines” (Bioorg Med Chem, 2020).

In brackets after ≈: the same amount, converted by molar mass. Activity calls are given as the source filed them. No cut-off for these calls is given here.

The test system of experiment [1] is Candida albicans. Put plainly: Antifungal activity against Candida albicans ATCC 28366 assessed as reduction in fungal growth incubated for 24 hrs by plate count determination. The experiment is classed as functional, organism-based.
For experiment [2], the system named is Candida albicans. Put plainly: Antibiofilm activity against Candida albicans ATCC 28366 incubated for 24 to 48 hrs by crystal violet staining based absorbance spectrometry analysis. The note with it: time 24-48 hrs. The format is functional, organism-based. Summed up: (§1)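 Overnight cultures (37 °C, aerobic, Sabouraud pH 7.0) adjusted to OD660 0.2, mixed 1:1 with two-fold serial dilutions in medium and incubated at 37 °C. Biofilm stained with crystal violet, dye released in 75% ethanol, A550 read. Growth relative to compound-free wells (100%) after blank subtraction. At least two independent experiments in triplicate, t test.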

The subject of experiment [3] is Candida albicans. Briefly: Antibiofilm activity against Candida albicans ATCC 28366 assessed as disruption of preformed biofilm incubated for 12 hrs by crystal violet staining based absorbance spectrometry analysis. The experiment is classed as functional, organism-based. In a few lines:
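Mature biofilms grown 36 to 48 h in Sabouraud pH 7.0 without compound; medium and free cells removed, rinsed with 50 mM PBS pH 7.0, then two-fold serial dilutions in PBS added for 12 h at 37 °C. Residual biofilm stained with crystal violet, dye released in 75% ethanol, A550 read. PBS-treated biofilms as controls.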

In experiment [4] the test system is Candida albicans. Briefly: Antifungal activity against Candida albicans ATCC 28366 assessed as inhibition of fungal growth incubated for 24 hrs by plate count determination. The experiment is classed as functional. In a few lines:
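Biofilm-assay setup (Sabouraud pH 7.0, inoculum OD660 0.2, serial two-fold dilutions, 37 °C). […] Highest value kept when replicates differ. At least two independent experiments in triplicate.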

Experiment [5] concerns Candida albicans. Put plainly: Antibiofilm activity against Candida albicans ATCC 28366 assessed as inhibition of biofilm formation at 2 ug/ml incubated for 24 to 48 hrs by crystal violet staining based absorbance spectrometry analysis. The format is functional, organism-based. The conditions noted are these: dose 2.0 µg/ml, time 24-48 hrs. In a few lines: as §1
The subject of experiment [6] is Candida albicans. Put plainly: Fungicidal activity against Candida albicans ATCC 28366 assessed as prevention of colony formation incubated for 24 hrs. The format is functional.
Experiment [7] relates to Candida albicans. Briefly: Antifungal activity against Candida albicans ATCC 28366 assessed as reduction in fungal growth at up to 64 ug/ml incubated for 24 hrs by plate count determination. The conditions noted are these: dose <= 64.0 µg/ml. The format is functional, organism-based.
Experiment [8] concerns Candida albicans. Put plainly: Antibiofilm activity against Candida albicans ATCC 28366 assessed as inhibition of morphogenesis at 1 to 4 ug/ml incubated for 4 hrs in spider medium by microscopic analysis. The format is functional, organism-based. The note with it: dose 1-4 µg/ml. Summed up:
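Yeast-form cells grown overnight in YPD at 30 °C. 50 µL inoculated into 5 mL hypha-inducing medium (e.g., Spider: 1% nutrient broth, 1% mannitol, 0.2% K2HPO4, pH 7.2) containing two-fold dilutions, then 4 h at 37 °C. At least 100 cells per replicate counted as hypha (pseudohyphae and intermediates included) or yeast. Compound-free control for maximal conversion. At least two independent experiments in triplicate.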

Experiment [9] concerns Candida albicans. Put plainly: Antibiofilm activity against Candida albicans ATCC 28366 assessed as reduction in fungal growth at 1 to 4 ug/ml incubated for 4 hrs in spider medium by plate count determination. The experiment is classed as functional, organism-based. The conditions noted are these: dose 1-4 µg/ml. In a few lines: (§2)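 After the 4 h, 37 °C morphogenesis incubation in Spider medium (YPD overnight inoculum, 50 µL into 5 mL), OD660 measured to follow fungal growth; C. albicans viability confirmed by plate count.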

The subject of experiment [10] is Candida albicans. Put plainly: Antibiofilm activity against Candida albicans LAM-1 assessed as reduction in fungal growth at 1 to 4 ug/ml incubated for 4 hrs in spider medium by plate count determination. The experiment is classed as functional, organism-based. The note with it: dose 1-4 µg/ml. In a few lines:
as §2

The subject of experiment [11] is Candida albicans. Put plainly: Antibiofilm activity against Candida albicans ATCC 28366 assessed as inhibition of biofilm formation at 0.5 to 32 ug/ml incubated for 24 to 48 hrs by crystal violet staining based absorbance spectrometry analysis. The experiment is classed as functional, organism-based. The conditions noted are these: dose 0.5-32 µg/ml, time 24-48 hrs. In a few lines:
as §1

In experiment [12] the test system is Candida albicans. Briefly: Antibiofilm activity against Candida albicans ATCC 28366 at up to 96 ug/ml incubated for 24 to 48 hrs by crystal violet staining based absorbance spectrometry analysis. The format is functional, organism-based. The conditions noted are these: dose <= 96.0 µg/ml, time 24-48 hrs. Summed up: as §1
For experiment [13], the system named is Candida albicans. Briefly: Antibiofilm activity against Candida albicans ATCC 28366 at 48 ug/ml incubated for 24 to 48 hrs by crystal violet staining based absorbance spectrometry analysis. The format is functional, organism-based. The note with it: dose 48.0 µg/ml, time 24-48 hrs. In a few lines: as §1

On to `Oc1ccc(C[C@H]2CN[C@@H](Cc3ccccc3)CN2)cc1`, for which the result with Candida albicans [1], in the experiment on Candida albicans [2] and with Candida albicans [3] was inactive.

As a reminder, the MIC is the lowest concentration found to suppress growth. Usually MFC stands for the lowest tested concentration that kills the fungus rather than only halting it. For the molecule `c1ccc(COc2ccc(C[C@H]3CN[C@@H](Cc4ccc(OCc5ccccc5)cc4)CN3)cc2)cc1`, the MIC in the experiment with Candida albicans [4] worked out at 24 µg/mL (≈ 50.1 µM). In the experiment with Candida albicans [5], the inhibition result was “Active”. The MFC with Candida albicans [6] was 24 µg/mL (≈ 50.1 µM). The result in the experiment with Candida albicans [3] was inactive.

As for `CN1C[C@H](Cc2ccc(OCc3ccccc3)cc2)N(C)C[C@@H]1Cc1ccc(OCc2ccccc2)cc1`, the outcome in the experiment on Candida albicans [1] and in the experiment on Candida albicans [2] was inactive.

As to `Oc1ccc(C[C@@H]2CN[C@H](Cc3ccc(O)cc3)CN2)cc1`, the result with Candida albicans [1], in the experiment on Candida albicans [2] and with Candida albicans [3] was inactive.

With `c1ccc(COc2ccc(C[C@@H]3CN[C@H](Cc4ccccc4)CN3)cc2)cc1`, the outcome in the experiment on Candida albicans [7], with Candida albicans [9], in the experiment on Candida albicans [10] and in the experiment with Candida albicans [3] was inactive. Besides, the inhibition entry with Candida albicans [8] and in the experiment with Candida albicans [11] was “Active” in each case.

On to `CN1C[C@H](Cc2ccccc2)N(C)C[C@@H]1Cc1ccccc1`, for which the result in the experiment on Candida albicans [12] was inactive.

On to `c1ccc(C[C@@H]2CN[C@H](Cc3ccccc3)CN2)cc1`, for which the result with Candida albicans [12] and with Candida albicans [3] was inactive.

On to `c1ccc(COc2ccc(C[C@H]3CN[C@H](Cc4ccc(OCc5ccccc5)cc4)CN3)cc2)cc1`, for which the minimum inhibitory concentration (MIC) in the experiment with Candida albicans [4] was > 128 µg/mL. In the experiment with Candida albicans [13], the result was Active. Further, in the experiment on Candida albicans [3], the outcome was inactive.

Turning to `c1ccc(C[C@H]2CN[C@@H](Cc3ccccc3)CN2)cc1`, the outcome in the experiment on Candida albicans [12] and in the experiment with Candida albicans [3] was inactive.

For `Oc1ccc(C[C@H]2CN[C@@H](Cc3ccc(O)cc3)CN2)cc1`, the result in the experiment on Candida albicans [1], in the experiment with Candida albicans [2] and in the experiment on Candida albicans [3] was inactive.

As for `c1ccc(COc2ccc(C[C@H]3CN[C@H](Cc4ccccc4)CN3)cc2)cc1`, the outcome with Candida albicans [7] and in the experiment on Candida albicans [3] was inactive. Besides, the inhibition entry in the experiment on Candida albicans [11] is “Active”.

Turning to `CN1C[C@@H](Cc2ccccc2)N(C)C[C@H]1Cc1ccccc1`, the result in the experiment on Candida albicans [12] was inactive.

With `c1ccc(COc2ccc(C[C@@H]3CN[C@@H](Cc4ccccc4)CN3)cc2)cc1`, the outcome in the experiment on Candida albicans [7] and with Candida albicans [3] was inactive. For the same molecule, in the experiment with Candida albicans [4], the MIC was > 128 µg/mL. Moreover, the inhibition entry with Candida albicans [11] was “Active”.

`CN1C[C@H](Cc2ccccc2)N(C)C[C@H]1Cc1ccccc1`: the outcome in the experiment with Candida albicans [12] was inactive.

On to `c1ccc(C[C@H]2CN[C@H](Cc3ccccc3)CN2)cc1`, for which the result with Candida albicans [12] and in the experiment with Candida albicans [3] was inactive.

In the case of `c1ccc(COc2ccc(C[C@@H]3CN[C@H](Cc4ccc(OCc5ccccc5)cc4)CN3)cc2)cc1`, in the experiment with Candida albicans [4], the MIC was 24 µg/mL (≈ 50.1 µM). Besides, the inhibition entry in the experiment on Candida albicans [5] is “Active”. Besides, in the experiment with Candida albicans [6], the MFC amounted to 24 µg/mL (≈ 50.1 µM). The result in the experiment with Candida albicans [3] was inactive.

Regarding `Oc1ccc(C[C@@H]2CN[C@H](Cc3ccccc3)CN2)cc1`, the outcome in the experiment with Candida albicans [1], with Candida albicans [2] and in the experiment on Candida albicans [3] was inactive.

Take `CN1C[C@H](Cc2ccc(O)cc2)N(C)C[C@@H]1Cc1ccc(O)cc1`: the outcome with Candida albicans [1] and in the experiment on Candida albicans [2] was inactive.
